Consider six molecules from ChEMBL document CHEMBL1212781, “VIM-19, a metallo-beta-lactamase with increased carbapenemase activity from Escherichia coli and Klebsiella pneumoniae” (2010).

≈ marks a conversion by molar mass, not a printed value.

Data set [1] deals with Escherichia coli. Nature of the data set: microbe, parasite or virus in culture. The data set is classed as functional. Particulars: TOP10.
In data set [2] the test system is Escherichia coli. Nature of the data set: microbe, parasite or virus in culture. As to conditions: TOP10. The data set is classed as functional. This is another data set of the same source.
The subject of data set [3] is Klebsiella pneumoniae. Nature of the data set: Antimicrobial activity in Klebsiella pneumoniae DIH-2 clinical isolate expressing beta-lactamase VIM-19 by Etest. Format: functional.
The subject of data set [4] is Escherichia coli. Nature of the data set: microbe, parasite or virus in culture. Format: functional. As to conditions: TOP10. This is another data set of the same source.
Data set [5] relates to Escherichia coli. Nature of the data set: Antimicrobial activity in Escherichia coli TOP10 strain. The data set is classed as functional. The procedure, abridged:
(§1)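 MICs were determined by Etest on Mueller-Hinton agar plates incubated at 37°C. Susceptibility was interpreted according to CLSI guidelines.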

Data set [6] relates to Escherichia coli. Nature of the data set: Antimicrobial activity in Escherichia coli J53 transconjugate with Escherichia coli DIH-1 expressing natural plasmid containing beta-lactamase VIM-19. The data set is classed as functional. In short, it runs like this: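 Transconjugants came from liquid mating-out at 37°C with azide-resistant E. coli J53 as recipient, selected on agar with amoxicillin (50 μg/ml) plus azide (100 μg/ml). MICs were then read by Etest on Mueller-Hinton agar at 37°C and interpreted per CLSI.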

Data set [7] concerns Escherichia coli. Nature of the data set: Antimicrobial activity in Escherichia coli DIH-1 expressing beta-lactamase VIM-19 by Etest. Format: functional. The procedure, abridged: (§2)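 MICs read by Etest on Mueller-Hinton agar incubated at 37°C. Susceptibility was categorized according to CLSI guidelines. Transconjugants were obtained in E. coli J53 by liquid mating at 37°C, with selection on agar containing amoxicillin (50 μg/ml) and azide (100 μg/ml).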

Data set [8] concerns Escherichia coli. Nature of the data set: Antimicrobial activity in Escherichia coli J53 strain. The data set is classed as functional. In short, it runs like this:
as §1

The test system of data set [9] is Escherichia coli. Nature of the data set: microbe, parasite or virus in culture. The data set is classed as functional. As to conditions: TOP10. This is another data set of the same source.
Data set [10] relates to CC(C)(O/N=C(\C(=O)N[C@@H]1C(=O)N2C(C(=O)[O-])=C(C[n+]3ccccc3)CS[C@H]12)c1csc(N)n1)C(=O)O. Nature of the data set: (§3) Ratio of Kcat to Km for beta-lactamase VIM-19 expressed in Escherichia coli TOP10 by spectrophotometry. In short, it runs like this: (§4)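 Enzyme came from E. coli TOP10 (pVIM-19) grown overnight at 37°C in Trypticase soy broth with amoxicillin (100 μg/ml) and kanamycin (30 μg/ml). The sonicated, cleared extract was purified on Q-Sepharose with a 0–1 M NaCl gradient, in Bis-Tris then cacodylate pH 6.5 buffers.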

Data set [11] deals with CO[C@@]1(NC(=O)Cc2cccs2)C(=O)N2C(C(=O)O)=C(COC(N)=O)CS[C@@H]21. The data set is described as §3. In short, it runs like this:
as §4

The subject of data set [12] is C[C@@H](O)[C@H]1C(=O)N2C(C(=O)O)=C(S[C@@H]3CN[C@H](C(=O)Nc4cccc(C(=O)O)c4)C3)[C@H](C)[C@H]12. The data set is described as §3. The procedure, abridged: as §4
The subject of data set [13] is C[C@@H](O)[C@H]1C(=O)N2C(C(=O)O)=C(S[C@@H]3CN[C@H](C(=O)N(C)C)C3)[C@H](C)[C@H]12. The description is as §3. The procedure, abridged:
as §4

The subject of data set [14] is CC1(C)S[C@@H]2[C@H](NC(=O)Cc3ccccc3)C(=O)N2[C@H]1C(=O)O. Described as §3. The procedure, abridged: as §4
In data set [15] the test system is CCN1CCN(C(=O)N[C@@H](C(=O)N[C@@H]2C(=O)N3[C@@H]2SC(C)(C)[C@@H]3C(=O)O)c2ccccc2)C(=O)C1=O. The description is as §3. The procedure, abridged: as §4
Data set [16] has as its system CO/N=C(\C(=O)N[C@@H]1C(=O)N2C(C(=O)O)=C(COC(C)=O)CS[C@H]12)c1csc(N)n1. Described as §3. In short, it runs like this: as §4
Data set [17] relates to CC(C)(O/N=C(\C(=O)N[C@@H]1C(=O)N2C(C(=O)[O-])=C(C[n+]3ccccc3)CS[C@H]12)c1csc(N)n1)C(=O)O. Nature of the data set: (§5) Hydrolytic activity of beta-lactamase VIM-19 expressed in Escherichia coli TOP10 by spectrophotometry. The procedure, abridged: as §4
The test system of data set [18] is CO[C@@]1(NC(=O)Cc2cccs2)C(=O)N2C(C(=O)O)=C(COC(N)=O)CS[C@@H]21. Described as §5. In short, it runs like this:
as §4

Data set [19] relates to C[C@@H](O)[C@H]1C(=O)N2C(C(=O)O)=C(S[C@@H]3CN[C@H](C(=O)Nc4cccc(C(=O)O)c4)C3)[C@H](C)[C@H]12. Described as §5. The procedure, abridged: as §4
Data set [20] deals with C[C@@H](O)[C@H]1C(=O)N2C(C(=O)O)=C(S[C@@H]3CN[C@H](C(=O)N(C)C)C3)[C@H](C)[C@H]12. The description is as §5. The procedure, abridged: as §4
The subject of data set [21] is CC1(C)S[C@@H]2[C@H](NC(=O)Cc3ccccc3)C(=O)N2[C@H]1C(=O)O. The data set is described as §5. In short, it runs like this: as §4
The test system of data set [22] is CCN1CCN(C(=O)N[C@@H](C(=O)N[C@@H]2C(=O)N3[C@@H]2SC(C)(C)[C@@H]3C(=O)O)c2ccccc2)C(=O)C1=O. Described as §5. In short, it runs like this:
as §4

Data set [23] has as its system CO/N=C(\C(=O)N[C@@H]1C(=O)N2C(C(=O)O)=C(COC(C)=O)CS[C@H]12)c1csc(N)n1. Described as §5. In short, it runs like this:
as §4

Data set [24] relates to Escherichia coli. Nature of the data set: Antimicrobial activity in Escherichia coli DIH-1 expressing beta-lactamase VIM-19 by Etest in presence of 4 ug/ml clavulanic acid. The data set is classed as functional. The procedure, abridged:
as §2

Data set [25] deals with Escherichia coli. Nature of the data set: Antimicrobial activity in Escherichia coli J53 strain in presence of 4 ug/ml clavulanic acid. Format: functional. The procedure, abridged:
(§6)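 MIC by Etest on Mueller-Hinton agar plates at 37°C, with susceptibility interpreted per CLSI guidelines.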

In data set [26] the test system is Escherichia coli. Nature of the data set: Antimicrobial activity in Escherichia coli TOP10 strain in presence of 4 ug/ml clavulanic acid. Format: functional. The procedure, abridged: as §6
Data set [27] concerns Escherichia coli. Nature of the data set: Antimicrobial activity in Escherichia coli J53 transconjugate with Escherichia coli DIH-1 expressing natural plasmid containing beta-lactamase VIM-19 in presence of 4 ug/ml clavulanic acid. The data set is classed as functional. In short, it runs like this:
as §2

Data set [28] relates to Klebsiella pneumoniae. Nature of the data set: Antimicrobial activity in Klebsiella pneumoniae DIH-2 clinical isolate expressing beta-lactamase VIM-19 by Etest in presence of 4 ug/ml clavulanic acid. The data set is classed as functional. The procedure, abridged:
as §2

The subject of data set [29] is Escherichia coli. Nature of the data set: Antimicrobial activity in Escherichia coli TOP10 hourbouring recombinant plasmid VIM-4 by Etest in presence of 4 ug/ml clavulanic acid. The data set is classed as functional. The procedure, abridged: as §2
For data set [30], the system named is Escherichia coli. Nature of the data set: Antimicrobial activity in Escherichia coli TOP10 hourbouring recombinant plasmid VIM-19 by Etest in presence of 4 ug/ml clavulanic acid. Format: functional. In short, it runs like this: as §2

In the case of `CC(C)(O/N=C(\C(=O)N[C@@H]1C(=O)N2C(C(=O)[O-])=C(C[n+]3ccccc3)CS[C@H]12)c1csc(N)n1)C(=O)O` [CEFTAZIDIME], the MIC with Escherichia coli [1] amounted to 32 µg/mL (≈ 58.5 µM); with Escherichia coli [2], 512 µg/mL (≈ 937 µM); in the data set on Klebsiella pneumoniae [3] it was 128 µg/mL (≈ 234 µM); against Escherichia coli [4], 512 µg/mL (≈ 937 µM); against Escherichia coli [5], 0.06 µg/mL (≈ 0.11 µM); in the data set with Escherichia coli [6], 32 µg/mL (≈ 58.5 µM). Further, the MIC in the data set on Escherichia coli [7] is above 512 µg/mL; against Escherichia coli [8] it was 0.06 µg/mL (≈ 0.11 µM); in the data set with Escherichia coli [9], 32 µg/mL (≈ 58.5 µM).

Take `CC1(C)S[C@@H]2[C@H](NC(=O)[C@H](C(=O)O)c3ccsc3)C(=O)N2[C@H]1C(=O)O` [TICARCILLIN]: the MIC was above 512 µg/mL against Escherichia coli [1]; above 512 µg/mL against Klebsiella pneumoniae [3]; 4 µg/mL (≈ 10.4 µM) against Escherichia coli [5]; above 512 µg/mL against Escherichia coli [6]; above 512 µg/mL in the data set with Escherichia coli [7]; 4 µg/mL (≈ 10.4 µM) in the data set with Escherichia coli [8]. In addition, the MIC in the data set on Escherichia coli [9] is above 512 µg/mL.

As for `CO/N=C(\C(=O)N[C@@H]1C(=O)N2C(C(=O)O)=C(COC(C)=O)CS[C@H]12)c1csc(N)n1` [CEFOTAXIME], the MIC in the data set on Escherichia coli [1] was 64 µg/mL (≈ 141 µM); in the data set with Escherichia coli [2], 64 µg/mL (≈ 141 µM); against Klebsiella pneumoniae [3] it was above 512 µg/mL; in the data set with Escherichia coli [4], 32 µg/mL (≈ 70.3 µM); against Escherichia coli [5] it was 0.12 µg/mL (≈ 0.263 µM); with Escherichia coli [6] it was 64 µg/mL (≈ 141 µM). Moreover, the MIC against Escherichia coli [7] is above 512 µg/mL; against Escherichia coli [8] it was 0.12 µg/mL (≈ 0.263 µM); with Escherichia coli [9], 64 µg/mL (≈ 141 µM).

On to `CO/N=C(\C(=O)N[C@@H]1C(=O)N2C(C(=O)O)=C(COC(N)=O)CS[C@H]12)c1ccco1` [CEFUROXIME], for which the MIC in the data set with Escherichia coli [1] was above 512 µg/mL; against Klebsiella pneumoniae [3], above 512 µg/mL; with Escherichia coli [5] it was 2 µg/mL (≈ 4.71 µM); in the data set with Escherichia coli [6], above 512 µg/mL; in the data set with Escherichia coli [7] it was above 512 µg/mL; in the data set on Escherichia coli [8] it was 4 µg/mL (≈ 9.43 µM). In addition, in the data set on Escherichia coli [9], the MIC is above 512 µg/mL.

One may read the kcat/Km as the second-order rate constant that governs catalysis at low substrate concentration. In general, Km refers to the substrate concentration at which the rate is half of its maximum. Usually kcat stands for the maximal rate divided by the concentration of active sites. In the case of “Metallo-beta-lactamase VIM-19 (Escherichia coli) (from UniProt D2D9J0)”, the kcat/Km amounted to 20000 M⁻¹ s⁻¹ in data set [10]; 500000 M⁻¹ s⁻¹ in [11]; 100000 M⁻¹ s⁻¹ in data set [12]; 2e+06 M⁻¹ s⁻¹ in data set [13]; 5e+06 M⁻¹ s⁻¹ in data set [14]; 4e+06 M⁻¹ s⁻¹ in data set [15]. Besides, the kcat/Km in data set [16] came out at 3e+07 M⁻¹ s⁻¹. Also, the Km in [17] was above 1000 µM; in [18] it was 60 µM; in data set [19], 200 µM; in data set [20] it was 15 µM; in data set [21], 300 µM; in data set [23], 30 µM. Moreover, the kcat in data set [17] is above 20 s⁻¹; in data set [18] it was 30 s⁻¹; in data set [19] it was 15 s⁻¹; in data set [21], 1300 s⁻¹; in data set [22], 860 s⁻¹; in data set [23], 900 s⁻¹.

For `CC1(C)S[C@@H]2[C@H](NC(=O)[C@H](N)c3ccc(O)cc3)C(=O)N2[C@H]1C(=O)O` [AMOXICILLIN], the MIC is above 512 µg/mL against Escherichia coli [1]; above 512 µg/mL with Klebsiella pneumoniae [3]; above 512 µg/mL with Escherichia coli [24]; 4 µg/mL in the data set on Escherichia coli [25]; 4 µg/mL (≈ 10.9 µM) against Escherichia coli [5]; 4 µg/mL in the data set with Escherichia coli [26]. The MIC is above 512 µg/mL in the data set on Escherichia coli [27]; above 512 µg/mL with Klebsiella pneumoniae [28]; above 512 µg/mL with Escherichia coli [6]; above 512 µg/mL with Escherichia coli [29]; above 512 µg/mL against Escherichia coli [7]; 4 µg/mL (≈ 10.9 µM) in the data set on Escherichia coli [8]. Also, the MIC in the data set with Escherichia coli [30] and against Escherichia coli [9] was above 512 µg/mL throughout.
